Assay results collected from several papers.
Each line is one published result; the experiments were not run side by side.

For `O=C(NCC1CC1)c1cc(N2CC[C@H](O)C2)nc(N2CCC[C@@H](c3ccccc3)C2)n1`, the bioavailability was 25% (mouse, plasma; oral, 10 mg/kg).
With `CCOc1ccc(Cc2cc([C@@H]3O[C@H](CO)[C@@H](O)[C@H](O)[C@H]3O)ccc2Cl)cc1` the bioavailability was 67% (male C57BL/6 mouse, plasma; oral, 1 mg/kg).
`CCCCCCCC(=O)N[C@H](CN1CCCC1)[C@H](O)c1ccc2c(c1)OCCO2` gave a bioavailability of less than 1% (CD-1 mouse, plasma; oral, 10 mg/kg).
The bioavailability of `O=[N+]([O-])c1cccc2[nH]c(CNc3nc(N4CCOCC4)nc4c3ncn4-c3ccsc3)nc12` is reported as 0% (mouse, plasma; intravenous, 1 mg/kg).
`CCN1CCN(Cc2cc(NC(=O)c3ccc(C)c(-c4ccc5nc(NC(=O)C6CC6)cn5n4)c3)cc(C(F)(F)F)c2)CC1` gave a bioavailability of 4% (Swiss mouse, plasma; oral, 10 mg/kg).
`CC(C)(C)c1cc(NC(=O)Nc2ccc(Oc3ccnc4[nH]c(=O)cnc34)cc2F)n(-c2ccccc2)n1` has a bioavailability of 54% (BALB/c mouse, plasma; oral, 10 mg/kg).
With `CCc1cc(OC)c2nccc(N3CCc4c(cc(Cn5ccnc5)cc4-c4cn(C)nc4C(F)(F)F)C3=O)c2c1` the bioavailability was 194% (male CD-1 mouse, plasma; oral, 50 mg/kg).
For `Oc1ccc(-c2nc(-c3ccc(Oc4ccc(C(F)(F)F)cc4)cc3)no2)cc1`, the bioavailability was 100% (female CD-1 mouse, plasma; oral, 50 mg/kg).
`Nc1ccc(-c2ccc3ncc4ccc(=O)n(-c5cccc(C(F)(F)F)c5)c4c3c2)cn1` gave a bioavailability of 54% (male Swiss mouse, plasma; oral, 10 mg/kg).
With `O=C(NCCN1CCCC1)c1cc(-c2ccc(CN3CCOCC3)cc2)nc2ccc(F)cc12` the bioavailability was 74% (female NMRI mouse, blood; oral, 3 mg/kg).
`COc1ccc2nccc(N3CCc4c(cc(Cn5ccnc5)cc4-c4cn(C)nc4C(F)(F)F)C3=O)c2c1` has a bioavailability of 110% (male CD-1 mouse, plasma; oral, 50 mg/kg).
`COc1nc(-c2cc(C)c(N[C@@H](C)c3ccc(F)cc3)nn2)ccc1-n1cnc(C)c1` gave a bioavailability of 63.1% (male CD-1 mouse, plasma; oral, 5 mg/kg, single dose).
For `CC(C)(Nc1nc(-c2ccccn2)nc2ccccc12)c1ccccn1`, the bioavailability was 102% (female BALB/c mouse, plasma; oral, 50 mg/kg).
With `COc1nc2[nH]c(C(F)(F)F)nc2nc1Nc1ccc(OC(F)(F)F)cc1F` the bioavailability was 21% (C57BL/6 mouse, plasma; oral, 10 mg/kg).
With `N#C[C@@]1(c2ccc3c(N)ncnn23)O[C@H](CO)[C@@H](O)[C@H]1O` the bioavailability was 57% (male CD-1 mouse, plasma; oral, 10 mg/kg).
`Cc1c(C(=O)Nc2ccc(F)c(Cl)c2)sc(N)c1C(N)=O` has a bioavailability of 46% (male CD-1 mouse, plasma; oral, 10 mg/kg).
The bioavailability of `CN1CCc2c(c3ccccc3n2Cc2ccc(C(=O)NO)cc2)C1` is reported as roughly 6% (male CD-1 mouse, plasma; oral, 30 mg/kg).
`N#Cc1ccc(/C=C/c2nc3ccccc3c(=O)n2-c2cccc(C(=O)O)c2)cc1` gave a bioavailability of 50% (mouse, plasma; oral, 10 mg/kg, single dose).
`CC(C)c1cnn2c(NCc3ccccc3)cc(NC[C@H]3CCNC[C@@H]3O)nc12` gave a bioavailability of 30% (male CD-1 mouse, plasma; oral, 10 mg/kg).
For `CCc1ccc(Cc2cc([C@@H]3O[C@H](CO)[C@@H](O)[C@H](O)[C@H]3O)cc3c2CCC3)cc1`, the bioavailability was greater than 100% (male C57BL/6 mouse, plasma; oral, 3 mg/kg).
`CCN1CC(=O)NC(CC(C)C)C(=O)N(C)C(C)C(=O)NC(CC(C)C)C(=O)N2CCCC2C(=O)N(CC2CCOCC2)CC(=O)NC(CC(C)C)C(=O)N(C)C(C)C(=O)NC(C)C(=O)N2CCCC2C1=O` (stereo not drawn) gave a bioavailability of 50% (mouse, plasma; oral, 200 mg/kg).
The bioavailability of `CCc1cc(C(=O)NC)c2nccc(N3CCc4c(cc(Cn5ccnc5)cc4-c4cn(C)nc4C(F)(F)F)C3=O)c2c1` is reported as 252% (male CD-1 mouse, plasma; oral, 150 mg/kg).
`CC[C@H](C)[C@@H]1NC(=O)[C@@](C)(NC(=O)[C@H](CCCNC(=N)N)NC(=O)[C@H](CC(C)C)NC(=O)[C@@H](NC(=O)[C@H](CCC(N)=O)NC(=O)[C@H](CC(C)C)NC(C)=O)[C@@H](C)O)CCCC=CCCC[C@@](C)(C(=O)N[C@@H](CC(C)C)C(=O)N[C@@H](Cc2ccc3ccccc3c2)C(N)=O)NC(=O)[C@H](CCCNC(=N)N)NC(=O)[C@H](CCC(N)=O)NC1=O` has a bioavailability of 20.6% (male BALB/c mouse, plasma; intramuscular, 5 mg/kg).
With `CNC(=O)c1cc(OC)cc2c(N3CCc4c(cc(Cn5ccnc5)cc4-c4cn(C)nc4C(F)(F)F)C3=O)ccnc12` the bioavailability was 263% (male CD-1 mouse, plasma; oral, 50 mg/kg).
With `N[C@@H](CSSC[C@H](N)C(=O)O)C(=O)O` the bioavailability was 18.6% (Kunming mouse, plasma; oral, 25 mg/kg).
For `CC(C)(NC(=O)O[C@@H]1CN2CCC1CC2)c1csc(-c2ccc(F)cc2)n1`, the bioavailability was 74% (CD-1 mouse, plasma; oral, 10 mg/kg).
`Cc1ccc2cncc(N3CCc4c(cc(Cn5ccnc5)cc4-c4cn(C)nc4C(F)(F)F)C3=O)c2c1` gave a bioavailability of 35% (male CD-1 mouse, plasma; oral, 10 mg/kg).
